The target of assay [1] is D(2) dopamine receptor (Homo sapiens) (UniProt P14416). Put plainly: Positive allosteric modulation of human dopamine D2S receptor expressed in CHO cell membranes assessed as stimulation of [3H]-NPA binding at 1 to 10 uM after 60 mins by beta scintillation counting analysis. Put shortly: (§1)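 Membranes from confluent CHO cells stably expressing human D2S, homogenized and spun at 48,400 g. Membranes were incubated with 0.25 nM [3H]NPA plus compound (eight concentrations) for 60 min at 25 °C in 50 mM Tris-HCl pH 7.4, 120 mM NaCl, 5 mM KCl, 4 mM MgCl2, 1 mM EDTA. Nonspecific binding was defined with (+)-butaclamol. Samples were filtered through PEI-treated filters. Result is % increase of specific binding over compound-free control; duplicates, three experiments, ANOVA.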

The target is the same in assay [2]. Put plainly: Positive allosteric modulation of human dopamine D2S receptor expressed in CHO cell membranes assessed as stimulation of [3H]-NPA binding at 10^-12 to 10^-9 M after 60 mins by beta scintillation counting analysis. The procedure, abridged: as §1
For assay [3] the target is unchanged. Nature of the assay: Positive allosteric modulation of human dopamine D2S receptor expressed in CHO cell membranes assessed as stimulation of [3H]-NPA binding at 10^-8 to 10^-4 M after 60 mins by beta scintillation counting analysis. Put shortly:
as §1

Activity calls are given as the source filed them. The rule behind the calls is not given here. Residues, ends and D or L forms follow the SMILES beside them.

D(2) dopamine receptor (Homo sapiens), sequence (P14416 whole entry): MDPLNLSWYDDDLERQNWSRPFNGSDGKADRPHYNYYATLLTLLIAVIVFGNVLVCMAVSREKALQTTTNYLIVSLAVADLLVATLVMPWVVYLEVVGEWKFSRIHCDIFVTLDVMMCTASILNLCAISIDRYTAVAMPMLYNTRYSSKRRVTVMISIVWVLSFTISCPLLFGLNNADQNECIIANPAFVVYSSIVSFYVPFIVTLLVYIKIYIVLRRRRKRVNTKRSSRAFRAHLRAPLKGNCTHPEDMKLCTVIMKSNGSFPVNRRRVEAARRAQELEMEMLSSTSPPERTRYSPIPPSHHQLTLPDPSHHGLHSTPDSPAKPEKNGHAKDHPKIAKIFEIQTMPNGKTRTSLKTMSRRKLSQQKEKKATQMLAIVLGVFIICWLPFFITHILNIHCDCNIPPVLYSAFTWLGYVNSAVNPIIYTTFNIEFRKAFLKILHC

As for `CC(C)[C@H](NC(=O)[C@@H]1N[C@@H](CN=[N+]=[N-])C[C@H]1CN=[N+]=[N-])C(=O)NCC(N)=O`, the result in assay [1] was Active.

Regarding `CC(C)[C@H](NC(=O)[C@H]1N[C@H](CN=[N+]=[N-])C[C@@H]1CN=[N+]=[N-])C(=O)NCC(N)=O`, the outcome in assay [2] was Active. For the same compound, in assay [3], the result was inactive.

For `CC(C)C[C@H](NC(=O)[C@@H]1N[C@@H](CN=[N+]=[N-])C[C@H]1CN=[N+]=[N-])C(=O)NCC(N)=O`, in assay [1], the result was Active.

As to `COC(=O)CNC(=O)[C@H](CC(C)C)NC(=O)[C@H]1N[C@H](CN=[N+]=[N-])C[C@@H]1CN=[N+]=[N-]`, the result in assay [1] was Active.

Take `CC(C)C[C@H](NC(=O)[C@@H]1N[C@@H](CN=[N+]=[N-])C[C@H]1CN=[N+]=[N-])C(=O)NCC(=O)O`: the result in assay [1] was Active.

`COC(=O)CNC(=O)[C@H](CC(C)C)NC(=O)[C@@H]1N[C@@H](CN=[N+]=[N-])C[C@H]1CN=[N+]=[N-]`: the outcome in assay [1] was Active.

Regarding `CC(C)C[C@H](NC(=O)[C@@H]1CCCN1)C(=O)NCC(N)=O` (H-Pro-Leu-Gly-NH2), the outcome in assay [2] was Active. Further, in assay [3], the outcome was inactive.

`CC(C)[C@H](NC(=O)[C@H]1N[C@H](CN=[N+]=[N-])C[C@@H]1CN=[N+]=[N-])C(=O)NCC(=O)O`: the outcome in assay [2] was Active. Further, the result in assay [3] was inactive.

Turning to `CC(C)[C@H](NC(=O)[C@@H]1N[C@@H](CN=[N+]=[N-])C[C@H]1CN=[N+]=[N-])C(=O)NCC(=O)O`, the result in assay [1] was Active.

Take `COC(=O)CNC(=O)[C@@H](NC(=O)[C@H]1N[C@H](CN=[N+]=[N-])C[C@@H]1CN=[N+]=[N-])C(C)C`: the outcome in assay [1] was Active.

As for `COC(=O)CNC(=O)[C@@H](NC(=O)[C@@H]1N[C@@H](CN=[N+]=[N-])C[C@H]1CN=[N+]=[N-])C(C)C`, the outcome in assay [1] was Active.

Regarding `CC(C)C[C@H](NC(=O)[C@H]1N[C@H](CN=[N+]=[N-])C[C@@H]1CN=[N+]=[N-])C(=O)NCC(N)=O`, in assay [1], the result was Active.
